Source: ChEMBL document CHEMBL1124584, “Effect of triphenylacrylonitrile derivatives on estradiol-receptor binding and on human breast cancer cell growth” (J Med Chem, 1989)

Columns and labels:
MCF7 [1] = test: Inhibitory activity against proliferation of MCF-7 cells in presence of 10e-6 M concentration of [3H]- estradiol (E2); assay type: functional; settings: Homo sapiens
MCF7 [2] = test: Percent of inhibitory activity versus 0.1 nm […] against proliferation of MCF-7 cells.; assay type: functional, Homo sapiens
In short: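 Same MCF-7 pre-culture in steroid-depleted phenol-red-free medium, seeded at 10000 cells/well. Cells grew with 0.1 nM E2 plus various compound concentrations, medium renewed every 2 days, for 8 days. DNA was measured in triplicate wells, as % DNA relative to E2 alone. % antagonist = (E2−TPE)/(E2−control)×100, from the IC50 or the response at 10^-6 M.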

MCF7 [3] = test: In vitro inhibition of MCF-7 cell proliferation compared to 0.1 nM [3H]-estradiol.; assay type: functional, cell-based; settings: Homo sapiens
[4] = biological target: T1, Anti-estrogen binding site (AEBS) (Homo sapiens) (UniProt Q15125+Q9UBM7); test: Relative binding affinity for antiestrogen binding site (AEBS) of calf uterus cytosol; assay type: tissue-based
In short: (§1)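 Calf uterus was homogenized in TED buffer (10 mM Tris-HCl, 1.5 mM EDTA, 1 mM DTT, pH 7.4) and spun at 12000 g for 1 h at 0–4 °C. […] Free ligand was removed with dextran-charcoal, and bound ligand was counted by scintillation. RBA was taken from the 50% displacement concentration.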

MCF7 [5] = test: Percent of inhibitory activity against proliferation of MCF-7 cells in presence of 10e-6 M concentration of […] (E2).; assay type: functional, Homo sapiens
In short: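 Cytotoxicity assay: MCF-7 cells were seeded at 20000/well in phenol-red-free medium with 5% DCC-treated FCS and exposed to compound (3–10 µM) plus 1 µM E2 for 6 days. Medium was renewed every 2 days. DNA content was read in triplicate wells as % of 1 µM E2 alone. Values are given as the IC30 and as % inhibition at 10^-5 M.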

MCF7 [6] = test: Effective dose for [3H]- estradiol against proliferation of MCF-7 cells; assay type: functional, cell-based; settings: Homo sapiens
BT-20 [7] = test: Inhibitory activity against proliferation of BT-20 cells in presence of TPE at 10e-5 M concentration.; assay type: functional; settings: Homo sapiens
In short: (§2)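 ER-negative BT-20 cells were seeded at 40000/well in phenol-red-free MEM-based medium and exposed to compound (3–10 µM) for 5 or 6 days, with medium renewed every 2 days. DNA content was read in triplicate wells as % of vehicle control. Values are given as the IC30 and as % inhibition at 10^-5 M.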

MCF7 [8] = test: Percent of effective dose for […] against proliferation of MCF-7 cells.; assay type: functional, Homo sapiens
In short: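 MCF-7 cells were kept 6 days in phenol-red-free MEM-based medium with 5% dextran-charcoal-stripped FCS, then seeded at 10000 cells/well. After 1 day they got test compound (10 pM to 1 µM) without E2, or vehicle (0.2% ethanol); medium was renewed every 2 days. DNA was assayed after 8–10 days in triplicate wells. % agonist = (TPE−control)/(E2−control)×100, from the EC50 or the maximum response.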

[9] = biological target: T1, Anti-estrogen binding site (AEBS) (Homo sapiens); test: Relative binding affinity for antiestrogen binding site (AEBS) of calf uterus 2 hr incubation at 0C; assay type: tissue-based; in short: as §1
BT-20 [10] = test: Percent of inhibitory activity against proliferation of BT-20 cells in presence of TPE at 10e-5 M concentration.; assay type: functional; settings: Homo sapiens; in short: as §2
[11] = biological target: T2, Estrogen receptor (Bos taurus) (UniProt Q9XSB5+P49884); settings: Uterus; Cytosol
[12] = biological target: T2, Estrogen receptor (Bos taurus); settings: Uterus; Cytosol; remark: listed apart in the source
[13] = biological target: T2, Estrogen receptor (Bos taurus); test: Selectivity for relative binding affinity against estrogen receptor in at 2 hrs and 5 hr in calf uterus cytosol; assay type: protein assay
In short: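 Calf uterine cytosol (TED buffer, pH 7.4; 180000 g, 1 h) was incubated with 1 nM [3H]E2 and competitor (0.3 nM–10 µM, 1% ethanol), either 2 h at 0 °C or 5 h at 25 °C. Bound ligand was separated with dextran-charcoal and counted by scintillation. RBA came from the concentration giving 50% displacement relative to E2. The value is the ratio of the 25 °C RBA to the 0 °C RBA.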

Structure (SMILES) | IC30 (MCF7 [1]) [µM] | Inhibition (MCF7 [2]) [%] | IC50 (MCF7 [3]) [µM] | relative binding affinity (RBA) ([4]; Bos taurus) | Inhibition (MCF7 [5]) [%] | EC50 (MCF7 [6]) [nM] | IC30 (BT-20 [7]) [µM] | Agonism (MCF7 [8]) [%] | RBA ([9]; Bos taurus) | inhibition at 10 µM (BT-20 [10]) [%] | RBA2 [11] | RBA1 [12] | relative binding affinity (RBA) [4] | RBA [9] | Selectivity [13]
CC/C(=C(/c1ccc(O)cc1)c1ccc(OCCN(C)C)cc1)c1ccccc1 | 5.3 | 91 | 0.022 | 20 | 74 | 0.016 | 9.3 | 61 | 20 | 33 |  |  |  |  | 
CCN(CC)CCOc1ccc(/C(=C(\C#N)c2ccccc2)c2ccc(O)cc2)cc1 | 3.9 | 100 | 0.025 | 6.9 | 89 | 0.03 | 3.5 | 12 | 6.9 | 94 | 3.4 | 3.6 |  |  | 
CC/C(=C(\c1ccccc1)c1ccc(OCCN(C)C)cc1)c1ccccc1 [TAMOXIFEN] | 6.5 | 90 | 0.219 | 100 | 49 | 0.11 | 5.7 | 21 | 100 | 56 |  |  |  |  | 
CCN(CC)CCOc1ccc(C(=C(C#N)c2ccccc2)c2ccc(OCCN(CC)CC)cc2)cc1 | 3.1 | 27 | > 1 | 3.6 | 94 | 0.28 | 3.3 | 62 | 3.6 | 87 | 0.4 | 0.42 |  |  | 
CCC(=C(c1ccc(O)cc1)c1ccc(OCCN(C)C)cc1)c1ccccc1 | 4 | 100 | 0.0025 |  | 81 | 0.003 | 4.8 | 10 |  | 65 |  |  | 40 | 40 | 
CCN(CC)CCOc1ccc(/C(=C(/C#N)c2ccccc2)c2ccc(O)cc2)cc1 | 4.8 | 100 | 0.0046 | 27 | 77 | 0.02 | 6.4 | 16 | 27 | 57 | 108 | 126 |  |  | 0.85
